Assay [1] concerns Rattus norvegicus. The assay can be described thus: Concentration required to produce 25% increase in intraventricular pressure(LV dp/dt). The assay is classed as functional, Cardiac ventricle. In outline:
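Isolated perfused male rat heart (400–600 g; pentobarbital 50 mg/kg ip, heparin 2000 units ip), Krebs-Henseleit bicarbonate buffer at constant 70 mmHg, 37 °C, spontaneous beating; LV dP/dt expressed as percent change from control; concentration giving a 25% increase (or decrease) in LV dP/dt determined graphically, minimum two hearts.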

For assay [2], the species on record is Rattus norvegicus. Briefly: Concentration required to produce 25% increase in coronary flow. The assay is classed as functional. The method, boiled down:
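Langendorff isolated hearts from male rats (400–600 g), pentobarbital 50 mg/kg ip anesthesia, heparin 2000 units ip; retrograde aortic perfusion with modified Krebs-Henseleit bicarbonate buffer, about 15 mL/min for 2–3 min, then constant 70 mmHg pressure, 37 °C; spontaneously beating. Coronary flow taken as percent change from control; EC25 (25% increase) read graphically from at least two hearts.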

Assay [3] deals with Voltage-gated L-type calcium channel (Rattus norvegicus, UniProt P22002+Q02485+P27732). The assay can be described thus: Inhibition of [3H]nitrendipine binding to calcium channels in the rat brain. The assay is classed as tissue-based.
Another assay is filed under the species Oryctolagus cuniculus. The assay can be described thus: The compound was tested for inhibition of potassium depolarized Rabbit aorta. The assay is classed as functional.

In the case of `CCO/C(O)=C1C(C)=N/C(=C\C(=O)c2ccccc2)[C@@H](C(=O)c2ccccc2)[C@@H]\1c1ccccc1C(F)(F)F`, the EC25 with Rattus norvegicus [1] amounted to 1200 nM; in the assay listed under Rattus norvegicus [2] it was 380 nM. Besides, the IC50 in assay [3] is 591.4 nM.

For `CCOC(=O)CC1=C(C(=O)OCC)C(c2ccccc2C(F)(F)F)/C(=C(\O)OCC)C(C)=N1` (configuration not stated), the IC50 in assay [3] is 20 nM.

Regarding `CCOC(=O)[C@@H]1C(/C=C(\O)c2ccccc2)=NC(C)=C([N+](=O)[O-])[C@H]1c1ccccc1C(F)(F)F`, the EC25 with Rattus norvegicus [1] was >300 nM; in the assay listed under Rattus norvegicus [2], 100 nM. Further, in assay [3], the IC50 is recorded as 335.8 nM.

Consider `CCOC(=O)C1=C(C)N=C(/C=C(\O)c2ccccc2)[C@@H](C(=O)OCC)[C@@H]1c1ccccc1`, for which the 25% effect concentration (EC25) in the assay with Rattus norvegicus [1] is given as 500 nM; in the assay listed under Rattus norvegicus [2] it was 200 nM. In addition, the IC50 in assay [3] was 912.8 nM.

With `CCOC(=O)[C@@H]1/C(=C/C(=O)c2ccc(F)cc2)N=C(C)/C(=C(/O)OCC)[C@H]1c1ccccc1C(F)(F)F`, the values for the EC25 with Rattus norvegicus [1] and in the assay filed under Rattus norvegicus [2] were >300 nM and 300 nM, respectively. Further, the IC50 in the assay listed under Oryctolagus cuniculus stood at 150000 nM; in assay [3] it was 116.7 nM.

As to `CCOC(=O)[C@@H]1C(/C=C(\O)c2ccccc2)=NC2=C(C(=O)CCC2)[C@H]1c1ccccc1C(F)(F)F`, the EC25 with Rattus norvegicus [1] is 1500 nM; in the assay listed under Rattus norvegicus [2], 1400 nM. In assay [3], the IC50 was > 1000 nM.

Take `CCOC(=O)CC1=NC(C)=C(C#N)C(c2ccccc2C(F)(F)F)/C1=C(\O)OCC` (configuration not stated): the IC50 in assay [3] amounted to 149.6 nM.

Regarding `CCOC(=O)[C@@H]1/C(=C/C(=O)c2ccc(Cl)cc2)N=C(C)/C(=C(/O)OCC)[C@H]1c1ccccc1C(F)(F)F`, the 25% effect concentration (EC25) with Rattus norvegicus [1] and in the assay listed under Rattus norvegicus [2] was <100 nM in each case. Further, the IC50 in assay [3] stood at 162.5 nM.

For the molecule `CCOC(=O)C1=C(C)N=C(C2=C(O)c3ccccc3CC2)[C@@H](C(=O)OCC)[C@@H]1c1ccccc1C(F)(F)F`, the IC50 in assay [3] is on record as > 1000 nM.

With `CCOC(=O)[C@@H]1/C(=C/C(=O)c2ccccc2)N=C(C)/C(=C(/O)OCC)[C@H]1c1ccccc1C(F)(F)F`, the figures for the EC25 in the assay on Rattus norvegicus [1] and in the assay listed under Rattus norvegicus [2] were >3000 nM and <100 nM, respectively. In addition, the half-maximal inhibitory concentration (IC50) in assay [3] is recorded as 296.9 nM.

`CCOC(=O)[C@@H]1/C(=C/C(=O)c2ccncc2)N=C(C)/C(=C(/O)OCC)[C@H]1c1ccccc1C(F)(F)F`: the EC25 in the assay with Rattus norvegicus [1] is reported as >300 nM; in the assay filed under Rattus norvegicus [2], 30 nM. Moreover, the IC50 came to 3100 nM in the assay listed under Oryctolagus cuniculus and 25.5 nM in assay [3].

As for `CCOC(=O)C1C(/C=C(\O)c2ccccc2)=NC(C)=C(C#N)C1c1ccccc1C(F)(F)F` (configuration not stated), the EC25 was determined as 3000 nM in the assay with Rattus norvegicus [1] and 300 nM in the assay listed under Rattus norvegicus [2]. In addition, in assay [3], the IC50 is listed as 1021 nM.

With `CCOC(=O)[C@@H]1/C(=C/C(=O)c2ccc(C)cc2)N=C(C)/C(=C(/O)OCC)[C@H]1c1ccccc1C(F)(F)F`, the EC25 in the assay on Rattus norvegicus [1] is given as >300 nM; in the assay listed under Rattus norvegicus [2], 130 nM. Moreover, the half-inhibitory concentration (IC50) in assay [3] is listed as 413.7 nM.

Turning to `CCOC(=O)[C@@H]1/C(=C/C(=O)c2ccccc2)N=C(C)/C(=C(/O)OCC)[C@H]1c1cccc(Cl)c1Cl`, the EC25 in the assay with Rattus norvegicus [1] is on record as >300 nM; in the assay listed under Rattus norvegicus [2] it was 200 nM. For the same molecule, the IC50 in assay [3] is given as 27.7 nM.

On to `COC(=O)C1=C(C)NC(C)=C(C(=O)OC)C1c1ccccc1[N+](=O)[O-]` [NIFEDIPINE], for which the results for the EC25 in the assay with Rattus norvegicus [1] and in the assay filed under Rattus norvegicus [2] were 300 nM and 10 nM, respectively. Further, in the assay listed under Oryctolagus cuniculus, inhibition was half-maximal at 200 nM (IC50).

`CCOC(=O)C1=C(C)N=C(/C=C(\O)OCC)C(C(=O)OCC)C1c1ccccc1C(F)(F)F` (configuration not stated): the values for the EC25 with Rattus norvegicus [1] and in the assay listed under Rattus norvegicus [2] were >300 nM and <100 nM, respectively. Besides, in assay [3], the IC50 is 346.9 nM.

In the case of `CC1=C([N+](=O)[O-])[C@@H](c2ccccc2C(F)(F)F)[C@H](C(=O)c2ccccc2)C(/C=C(\O)c2ccccc2)=N1`, the IC50 in assay [3] is reported as > 1000 nM.

Turning to `CCOC(=O)[C@@H]1/C(=C/C(=O)c2ccccc2Cl)N=C(C)/C(=C(/O)OCC)[C@H]1c1ccccc1C(F)(F)F`, the IC50 in assay [3] is given as > 1000 nM.

As to `CCOC(=O)[C@@H]1C(C2=C(O)c3ccccc3CC2)=NC(C)=C(C#N)[C@H]1c1ccccc1C(F)(F)F`, the EC25 with Rattus norvegicus [1] is given as >1000 nM; in the assay filed under Rattus norvegicus [2] it was 1000 nM. For the same molecule, in assay [3], the IC50 is given as > 1000 nM.

Regarding `CCOC(=O)[C@@H]1/C(=C/C(=O)c2ccccc2)N=C(C)/C(=C(/O)OCC)[C@H]1c1ccccc1[N+](=O)[O-]`, the EC25 in the assay with Rattus norvegicus [1] stood at 2200 nM; in the assay filed under Rattus norvegicus [2] it was 100 nM. The IC50 was found to be 17000 nM in the assay filed under Oryctolagus cuniculus and 31.1 nM in assay [3].

On to `CCOC(=O)[C@@H]1/C(=C/C(=O)c2ccc(N(C)C)cc2)N=C(C)/C(=C(/O)OCC)[C@H]1c1ccccc1C(F)(F)F`, for which the EC25 is reported as >300 nM in the assay on Rattus norvegicus [1] and 200 nM in the assay listed under Rattus norvegicus [2]. The IC50 stood at 2700 nM in the assay filed under Oryctolagus cuniculus and 31.7 nM in assay [3].

The term EC25 denotes the point of the concentration-response curve where the effect stands at 25%. Read a high EC25 as weaker potency. The IC50 is the concentration that gives 50% inhibition.

(Values after ChEMBL document CHEMBL1124189, “2-(2-Aryl-2-oxoethylidene)-1,2,3,4-tetrahydropyridines. Novel isomers of 1,4-dihydropyridine calcium channel blockers” (J Med Chem, 1988).)
